Experimental data reported in ChEMBL document CHEMBL4219229, “Synthesis and antiproliferative activity of derivatives of the phyllanthusmin class of arylnaphthalene lignan lactones” (Bioorg Med Chem, 2018).
Calls of active or inactive are those of the source. No cut-off for these calls is given here.

Assays:
[1] = system: OVCAR-3; assay: Cytotoxicity against human OVCAR3 cells measured after 24 to 72 hrs by SRB assay; format: functional, cell-based
In short: (§1)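 Cells from ATCC: HT-29 in RPMI 1640 with 10% FBS and 1% P/S; OVCAR3 in RPMI 1640 with 20% FBS, 1% P/S and 10 µg/mL insulin. Both kept at 37°C in 5% CO₂ and passaged at most 20 times. Seeded at 2,500–5,000 cells/well, attached overnight, then treated 24, 48 or 72 h (DMSO final 0.25%). Fixed, SRB-stained protein read out; normalized to vehicle; IC₅₀ from dose-response curves.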

[2] = system: MDA-MB-231; assay: Cytotoxicity against human MDA-MB-231 cells after 72 hrs by CellTiter96 AQueous one solution cell proliferation assay; format: functional, cell-based; conditions: MDA-MB-231, 72 h
[3] = system: HT-29; assay: Cytotoxicity against human HT-29 cells measured after 24 to 72 hrs by SRB assay; format: functional, cell-based; in short: as §1
[4] = system: MDA-MB-435; assay: Cytotoxicity against human MDA-MB-435 cells after 72 hrs by CellTiter96 AQueous one solution cell proliferation assay; format: functional, cell-based; conditions: MDA-MB-435, 72 h
[5] = Resistance index, ratio of IC50 for human K/VP.5 cells to IC50 for human etoposide-sensitive K562 cells; format: functional
In short: (§2)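 K562 and etoposide-resistant K/VP.5 cells (~1/5 topo IIα level) in suspension at 7.5 × 10⁴ cells/ml exposed to DMSO vehicle or serial compound concentrations (final DMSO 0.5%), triplicate wells; 72 hr at 37°C, then MTS reagent 1 hr at 37°C, absorbance 490 nm. IC₅₀ from four-parameter logistic fit; relative resistance = IC₅₀ K/VP.5 ÷ IC₅₀ K562; n = separate-day repeats.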

[6] = Cytotoxicity against human K/VP.5 cells after 72 hrs by CellTiter96 AQueous one solution cell proliferation assay; format: functional, cell-based; conditions: K/VP.5, 72 h; in short: as §2
[7] = system: K562; assay: Cytotoxicity against human etoposide-sensitive K562 cells after 72 hrs by CellTiter96 AQueous one solution cell proliferation assay; format: functional, cell-based; conditions: K562, 72 h; in short: as §2
[8] = target: DNA topoisomerase 2-alpha (Homo sapiens) (UniProt P11388); conditions: 100 uM
Sequence of DNA topoisomerase 2-alpha (Homo sapiens) (P11388 whole entry): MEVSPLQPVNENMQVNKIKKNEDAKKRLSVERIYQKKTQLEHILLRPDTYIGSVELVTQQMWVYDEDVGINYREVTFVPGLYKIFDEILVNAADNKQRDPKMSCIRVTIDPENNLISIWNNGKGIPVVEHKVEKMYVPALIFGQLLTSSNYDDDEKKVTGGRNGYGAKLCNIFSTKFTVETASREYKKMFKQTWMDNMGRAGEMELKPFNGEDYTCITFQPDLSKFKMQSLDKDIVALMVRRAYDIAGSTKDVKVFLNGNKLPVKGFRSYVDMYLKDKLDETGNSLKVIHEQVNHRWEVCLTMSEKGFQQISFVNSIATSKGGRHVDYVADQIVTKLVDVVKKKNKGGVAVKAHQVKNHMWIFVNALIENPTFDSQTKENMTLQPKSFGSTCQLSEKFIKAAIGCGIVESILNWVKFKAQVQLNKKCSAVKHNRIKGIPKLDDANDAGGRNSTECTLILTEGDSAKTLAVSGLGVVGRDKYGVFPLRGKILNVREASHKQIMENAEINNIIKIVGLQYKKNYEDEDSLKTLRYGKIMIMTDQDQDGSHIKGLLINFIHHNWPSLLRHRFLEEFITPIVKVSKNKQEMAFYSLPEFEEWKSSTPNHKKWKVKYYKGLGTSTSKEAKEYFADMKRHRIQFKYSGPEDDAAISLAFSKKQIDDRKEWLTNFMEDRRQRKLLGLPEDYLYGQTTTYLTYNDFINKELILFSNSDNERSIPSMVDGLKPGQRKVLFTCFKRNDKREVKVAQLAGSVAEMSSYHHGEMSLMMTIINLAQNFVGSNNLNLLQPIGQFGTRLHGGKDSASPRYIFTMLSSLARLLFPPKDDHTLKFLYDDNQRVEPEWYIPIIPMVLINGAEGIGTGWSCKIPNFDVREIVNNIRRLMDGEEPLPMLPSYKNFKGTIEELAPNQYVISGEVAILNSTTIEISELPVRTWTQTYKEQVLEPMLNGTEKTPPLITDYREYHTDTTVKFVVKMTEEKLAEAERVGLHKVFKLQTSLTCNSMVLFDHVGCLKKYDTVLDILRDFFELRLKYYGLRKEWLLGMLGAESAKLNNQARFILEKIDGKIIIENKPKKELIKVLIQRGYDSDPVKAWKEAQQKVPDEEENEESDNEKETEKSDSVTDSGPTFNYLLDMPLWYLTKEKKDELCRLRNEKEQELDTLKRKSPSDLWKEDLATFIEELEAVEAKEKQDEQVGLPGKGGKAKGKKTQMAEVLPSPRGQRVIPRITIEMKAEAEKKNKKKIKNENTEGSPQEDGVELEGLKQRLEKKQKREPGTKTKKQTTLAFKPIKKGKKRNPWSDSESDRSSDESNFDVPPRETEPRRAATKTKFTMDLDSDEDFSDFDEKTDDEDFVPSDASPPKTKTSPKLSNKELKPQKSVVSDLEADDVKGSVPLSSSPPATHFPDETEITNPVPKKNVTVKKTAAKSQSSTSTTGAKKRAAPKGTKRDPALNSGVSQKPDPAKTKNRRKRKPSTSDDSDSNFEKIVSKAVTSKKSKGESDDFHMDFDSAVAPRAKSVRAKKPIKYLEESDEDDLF

[9] = Selectivity ratio of IC50 for human OVCAR3 cells to IC50 for human HT-29 cells; format: functional
[10] = target: DNA topoisomerase 2-alpha (Homo sapiens) (UniProt P11388); assay: Inhibition of full-length recombinant human topoisomerase-2alpha expressed in yeast expression system assessed as reduction in enzyme-mediated supercoiled pBR322 DNA relaxation at 50 to 100 uM measured after 15 mins by ethidium bromide staining based agarose gel electrophoresis
In short: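 Topo IIα (125 ng) with 150 ng negatively supercoiled pBR322 and 1 mM ATP in 10 mM Tris-HCl pH 8.0, 50 mM KCl, 50 mM NaCl, 0.1 mM EDTA, 5 mM MgCl₂, 2.5% glycerol, drug in DMSO; started with enzyme, 15 min at 37°C, SDS/EDTA stop. Products resolved on 1% TBE agarose, ethidium bromide stained, imaged under UV.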

inhibition [8] | Structure (SMILES) | IC50 [1] [µM] | IC50 [2] [µM] | IC50 [3] [µM] | IC50 [4] [µM] | Ratio IC50 [5] | IC50 [6] [µM] | IC50 [7] [µM] | Ratio IC50 [9] | inhibition [10]
 | COc1cc2c(O[C@@H]3OC[C@H](O)[C@H](O)[C@H]3O)c3c(c(-c4ccc5c(c4)OCO5)c2cc1OC)C(=O)OC3 [ACUTISSIMALIGNAN A] | 4.8 |  |  |  |  |  |  |  | 
 | COc1cc2c(O[C@H]3OC[C@@H](OC(C)=O)[C@@H](OC(C)=O)[C@@H]3OC(C)=O)c3c(c(-c4ccc5c(c4)OCO5)c2cc1OC)C(=O)OC3 | 0.37 | 2.2 | 0.046 | 0.5 |  |  |  |  | 
 | COc1cc2c(O)c3c(c(-c4ccc5c(c4)OCO5)c2cc1OC)C(=O)OC3 [DIPHYLLIN] |  |  |  |  | 0.97 | 2.31 | 2.38 |  | 
Active | COc1cc([C@@H]2c3cc4c(cc3[C@@H](O[C@@H]3O[C@@H]5CO[C@@H](C)O[C@H]5[C@H](O)[C@H]3O)[C@H]3COC(=O)[C@H]23)OCO4)cc(OC)c1O [ETOPOSIDE] | 2.9 |  | 15 |  | 28.98 | 35.4 | 1.22 |  | 
 | CC(=O)O[C@H]1C(=O)[C@@]2(C)[C@H]([C@H](OC(=O)c3ccccc3)[C@]3(O)C[C@H](OC(=O)[C@H](O)[C@@H](NC(=O)c4ccccc4)c4ccccc4)C(C)=C1C3(C)C)[C@]1(OC(C)=O)CO[C@@H]1C[C@@H]2O [PACLITAXEL] | 0.011 |  | 0.011 |  |  |  |  |  | 
 | COc1cc2c(O[C@@H]3OC[C@@H](OC(C)=O)[C@H](OC(C)=O)[C@H]3OC(C)=O)c3c(c(-c4ccc5c(c4)OCO5)c2cc1OC)C(=O)OC3 | 0.57 | 5.1 | 0.16 | 0.23 |  |  |  |  | 
 | COc1cc2c(O[C@@H]3OC[C@H](OC(C)=O)[C@H](OC(C)=O)[C@H]3OC(C)=O)c3c(c(-c4ccc5c(c4)OCO5)c2cc1OC)COC3=O | > 10 |  | 0.47 |  |  |  |  |  | 
 | COc1cc2c(O[C@@H]3OC[C@@H](OC)[C@H](OC)[C@H]3OC)c3c(c(-c4ccc5c(c4)OCO5)c2cc1OC)C(=O)OC3 | 7.6 |  | 0.018 |  | 0.91 | 0.43 | 0.47 | >400 | Active
 | COCc1c(C(=O)OC)c(-c2ccc3c(c2)OCO3)c2cc(OC)c(OC)cc2c1O[C@@H]1OC[C@@H](OC)[C@H](OC)[C@H]1OC | 0.45 |  | 1.7 |  |  |  |  |  | 
 | COc1cc2c(O[C@@H]3OC[C@@H](O)[C@H](O)[C@H]3O)c3c(c(-c4ccc5c(c4)OCO5)c2cc1OC)C(=O)OC3 | 0.69 |  | 1.4 |  |  |  |  |  | 
 | COc1cc2c(O[C@@H]3OC[C@H](OC(C)=O)[C@H](OC(C)=O)[C@H]3OC(C)=O)c3c(c(-c4ccc5c(c4)OCO5)c2cc1OC)C(=O)OC3 | 0.29 | 1 | 0.14 | 0.14 | 1.08 | 0.92 | 0.85 |  | Active
 | COc1cc2c(O[C@@H]3OC[C@H](OC(C)=O)[C@H](OC(C)=O)[C@H]3OC(C)=O)c3c(c(-c4ccc5c(c4)OCO5)c2cc1OC)COC3 | > 10 |  | 1.4 |  |  |  |  |  | 
 | COc1cc2c(O[C@@H]3OC[C@H](OC)[C@H](OC)[C@H]3OC)c3c(c(-c4ccc5c(c4)OCO5)c2cc1OC)C(=O)OC3 | 0.81 | 0.65 | 0.13 | 0.14 | 1.02 | 1.28 | 1.26 |  | inactive
 | COc1cc2c(O[C@@H]3O[C@H](COC(C)=O)[C@@H](O[C@@H]4O[C@H](COC(C)=O)[C@H](OC(C)=O)[C@H](OC(C)=O)[C@H]4OC(C)=O)[C@H](OC(C)=O)[C@H]3OC(C)=O)c3c(c(-c4ccc5c(c4)OCO5)c2cc1OC)C(=O)OC3 | > 10 | > 10 | 2 | > 10 |  |  |  |  | 
 | CCOC(=O)c1c(C(=O)OCC)c(-c2ccc3c(c2)OCO3)c2cc(OC)c(OC)cc2c1O[C@@H]1OC[C@H](OC(C)=O)[C@H](OC(C)=O)[C@H]1OC(C)=O | > 10 |  | > 10 |  |  |  |  |  | 
